Laboratory results taken from ChEMBL document CHEMBL2010803, “Novel NSAID 1-acyl-4-cycloalkyl/arylsemicarbazides and 1-acyl-5-benzyloxy/hydroxy carbamoylcarbazides as potential anticancer agents and antioxidants” (Eur J Med Chem, 2012).
The source made the active and inactive calls. The rule behind the calls is not given here.

Assays:
[1] = test system: MCF7; experiment: Cytostatic activity against human MCF7 cells after 72 hrs by MTT assay; assay type: functional, cell-based; details: MCF7, 72 h
How it was run: (§1)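 Monolayers in DMEM with 10% FBS, 2 mM L-glutamine and penicillin/streptomycin, 37 °C, 5% CO2. Seeded at 1–3 × 10^4 cells/ml, then compound added in tenfold dilutions (10⁻⁸–10⁻⁴ M) for 72 h. MTT read at 570 nm; percent growth taken against time-zero and untreated controls. IC50 by linear regression; quadruplicate, at least two experiments.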

[2] = test system: Punta Toro virus; experiment: Antiviral activity against Punta Toro virus infected in african green monkey Vero cells assessed as inhibition of virus-induced cytopathic effect at 0.32 to 100 uM; assay type: functional, organism-based
How it was run: (§2)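 Confluent cell cultures were infected with 100 CCID50 of virus in the presence of test compound at 100, 40, 8, 1.6 and 0.32 μM. Cytopathic effect was scored once it was complete in untreated infected controls.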

[3] = test system: Sindbis virus; experiment: Antiviral activity against Sindbis virus infected in african green monkey Vero cells assessed as inhibition of virus-induced cytopathic effect at 0.32 to 100 uM; assay type: functional, organism-based; how it was run: as §2
[4] = test system: NCI-H460; experiment: Cytostatic activity against human NCI-H460 cells after 72 hrs by MTT assay; assay type: functional, cell-based; details: NCI-H460, 72 h; how it was run: as §1
[5] = test system: CCRF-CEM; experiment: Cytostatic activity against human CEM cells after 3 days by coulter counter analysis; assay type: functional, cell-based; details: 72 h
How it was run: (§3)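 300,000–500,000 cells/ml mixed 1:1 with compound dilutions and incubated at 37 °C for 2 days (L1210) or 3 days (CEM, HeLa). Cell number counted with a Coulter counter; HeLa trypsinized before counting.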

[6] = test system: L1210; experiment: Cytostatic activity against mouse L1210 cells after 2 days by coulter counter analysis; assay type: functional, cell-based; details: L1210, 48 h; how it was run: as §3
[7] = test system: Influenza A virus; experiment: Antiviral activity against Influenza A virus H1N1 infected in MDCK cells assessed as inhibition of virus-induced cytopathic effect at 0.32 to 100 uM; assay type: functional, organism-based
How it was run: (§4)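 Confluent MDCK monolayers were infected in the presence of the compound at 100, 40, 8, 1.6 and 0.32 μM. Viral cytopathicity was scored once it was complete in untreated infected control cultures.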

[8] = test system: Glycine max; experiment: Inhibition of soybean LOX assessed as conversion of sodium linoleate to 13- hydroperoxylinoleic acid at 100 uM
[9] = test system: Radical scavenging activity; experiment: Antioxidant activity assessed as DPPH free radical scavenging activity at 100 uM after 60 mins by spectrophotometric analysis; assay type: functional
How it was run: (§5)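 0.05 mM DPPH in absolute ethanol mixed with an equal volume of compound in DMSO (final 100 μM). Shaken and left 20 or 60 min, then absorbance read at 517 nm and percent activity calculated. Three replicates, averaged.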

[10] = test system: Coxsackievirus B4; experiment: Antiviral activity against Coxsackievirus B4 infected in african green monkey Vero cells assessed as inhibition of virus-induced cytopathic effect at 0.32 to 100 uM; assay type: functional, organism-based; how it was run: as §2
[11] = Antioxidant activity assessed as inhibition of AAPH-induced linoleic acid lipid peroxidation by measuring conjugated diene hydroperoxide level; assay type: functional; design: concentration or dose not given beside the values; details: dose or concentration not given here
How it was run: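 Linoleic acid sodium salt (10 μL of 16 mM) in 0.05 M phosphate buffer pH 7.4 at 37 °C. Oxidation started under air with 50 μL of 40 mM AAPH. Conjugated diene hydroperoxide formation followed as absorbance rise at 234 nm; control contains the same DMSO level. At least triplicate.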

[12] = test system: Coxsackievirus B4; experiment: Antiviral activity against Coxsackievirus B4 infected in human cervix carcinoma cells assessed as inhibition of virus-induced cytopathic effect at 0.32 to 100 uM; assay type: functional, organism-based; how it was run: as §2
[13] = test system: Human immunodeficiency virus 2; experiment: Antiviral activity against HIV2 ROD infected in human CEM cells assessed as inhibition of virus-induced CEM giant cell formation at 0.32 to 100 uM after 4 days; assay type: functional, organism-based; details: ISOLATE ROD, CCRF-CEM
How it was run: (§6)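 CEM cells (~3 × 10^5 cells/cm³) exposed to 100 CCID50/ml of virus and seeded into wells holding compound dilutions. Incubated 4 days at 37 °C, then giant cell formation examined microscopically.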

[14] = test system: Human respirovirus 3; experiment: Antiviral activity against Parainfluenza virus 3 infected in african green monkey Vero cells assessed as inhibition of virus-induced cytopathic effect at 0.32 to 100 uM; assay type: functional, organism-based; how it was run: as §2
[15] = test system: Radical scavenging activity; experiment: Antioxidant activity assessed as DPPH free radical scavenging activity at 100 uM after 20 mins by spectrophotometric analysis; assay type: functional; how it was run: as §5
[16] = test system: Respiratory syncytial virus; experiment: Antiviral activity against RSV infected in human cervix carcinoma cells assessed as inhibition of virus-induced cytopathic effect at 0.32 to 100 uM; assay type: functional, organism-based; how it was run: as §2
[17] = test system: HCT-116; experiment: Cytostatic activity against human HCT116 cells after 72 hrs by MTT assay; assay type: functional, cell-based; details: HCT-116, 72 h; how it was run: as §1
[18] = test system: Human immunodeficiency virus 1; experiment: Antiviral activity against HIV1 3B infected in human CEM cells assessed as inhibition of virus-induced CEM giant cell formation at 0.32 to 100 uM after 4 days; assay type: functional, organism-based; details: CCRF-CEM; how it was run: as §6
[19] = test system: Vesicular stomatitis virus; experiment: Antiviral activity against Vesicular stomatitis virus infected in human cervix carcinoma cells assessed as inhibition of virus-induced cytopathic effect at 0.32 to 100 uM; assay type: functional, organism-based
How it was run: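 Confluent human cervix carcinoma (HeLa) cultures received 100 CCID50 of VSV together with the compound at 100, 40, 8, 1.6 or 0.32 μM. Cytopathicity was read at the point of full CPE in infected, untreated control wells.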

[20] = test system: HeLa; experiment: Cytostatic activity against human HeLa cells after 3 days by coulter counter analysis; assay type: functional, cell-based; details: 72 h; how it was run: as §3
[21] = test system: Human alphaherpesvirus 2; experiment: Antiviral activity against HSV2 G infected in human lung fibroblast assessed as inhibition of virus-induced cytopathic effect at 0.32 to 100 uM; assay type: functional, organism-based; details: strain G; how it was run: as §2
[22] = test system: Human alphaherpesvirus 1; experiment: Antiviral activity against HSV1 KOS infected in human lung fibroblast assessed as inhibition of virus-induced cytopathic effect at 0.32 to 100 uM; assay type: functional, organism-based; how it was run: as §2
[23] = test system: Influenza A virus; experiment: Antiviral activity against Influenza A virus H3N2 infected in MDCK cells assessed as inhibition of virus-induced cytopathic effect at 0.32 to 100 uM; assay type: functional, organism-based; how it was run: as §4
[24] = test system: Vesicular stomatitis virus; experiment: Antiviral activity against VSV infected in human lung fibroblast assessed as inhibition of virus-induced cytopathic effect at 0.32 to 100 uM; assay type: functional, organism-based
[25] = test system: Feline coronavirus; experiment: Antiviral activity against Feline coronavirus infected in feline CRFK cells assessed as inhibition of virus-induced cytopathic effect at 0.32 to 100 uM; assay type: functional, organism-based; how it was run: as §2
[26] = test system: Mammalian orthoreovirus 1; experiment: Antiviral activity against Reovirus-1 infected in african green monkey Vero cells assessed as inhibition of virus-induced cytopathic effect at 0.32 to 100 uM; assay type: functional, organism-based; how it was run: as §2
[27] = test system: Felid alphaherpesvirus 1; experiment: Antiviral activity against Feline herpesvirus infected in feline CRFK cells assessed as inhibition of virus-induced cytopathic effect at 0.32 to 100 uM; assay type: functional, organism-based; how it was run: as §2
[28] = test system: Vaccinia virus; experiment: Antiviral activity against Vaccinia virus infected in human lung fibroblast assessed as inhibition of virus-induced cytopathic effect at 0.32 to 100 uM; assay type: functional, organism-based; details: Orthopoxvirus vaccinia
[29] = test system: Influenza B virus; experiment: Antiviral activity against Influenza B virus infected in MDCK cells assessed as inhibition of virus-induced cytopathic effect at 0.32 to 100 uM; assay type: functional, organism-based; how it was run: as §4

CC(C)Cc1ccc(C(C)C(=O)NNC(=O)NO)cc1 (stereo unspecified)
IC50 [1]: > 100 µM
inhibition [2]: inactive
inhibition [3]: inactive
IC50 [4]: > 100 µM
IC50 [5]: 205 µM
IC50 [6]: 108 µM
inhibition [7]: inactive
inhibition [8]: 7%
Activity [9]: 54%
inhibition [10]: inactive
inhibition [11]: 20%
inhibition [12]: inactive
inhibition [13]: inactive
inhibition [14]: inactive
Activity [15]: 29%
inhibition [16]: inactive
IC50 [17]: > 100 µM
inhibition [18]: inactive
inhibition [19]: inactive
IC50 [20]: 160 µM
inhibition [21]: inactive
inhibition [22]: inactive
inhibition [23]: inactive
inhibition [24]: inactive
inhibition [25]: inactive
inhibition [26]: inactive
inhibition [27]: inactive
inhibition [28]: inactive
inhibition [29]: inactive

CC(C)Cc1ccc(C(C)C(=O)NNC(=O)NOCc2ccccc2)cc1 (stereo unspecified)
IC50 [1]: 50 µM
inhibition [2]: inactive
inhibition [3]: inactive
IC50 [4]: > 100 µM
IC50 [5]: ≥ 250 µM
IC50 [6]: 192 µM
inhibition [7]: inactive
inhibition [8]: inactive
Activity [9]: inactive
inhibition [10]: inactive
inhibition [11]: 100%
inhibition [12]: inactive
inhibition [13]: inactive
inhibition [14]: inactive
Activity [15]: inactive
inhibition [16]: inactive
IC50 [17]: 76 µM
inhibition [18]: inactive
inhibition [19]: inactive
IC50 [20]: 178 µM
inhibition [21]: inactive
inhibition [22]: inactive
inhibition [23]: inactive
inhibition [24]: inactive
inhibition [25]: inactive
inhibition [26]: inactive
inhibition [27]: inactive
inhibition [28]: inactive
inhibition [29]: inactive

CC(C(=O)NNC(=O)NNC(=O)NOCc1ccccc1)c1cccc(Cc2ccccc2)c1 (stereo unspecified)
IC50 [1]: 19 µM
inhibition [2]: inactive
inhibition [3]: inactive
IC50 [4]: > 100 µM
IC50 [5]: 96 µM
IC50 [6]: 102 µM
inhibition [7]: inactive
inhibition [8]: inactive
Activity [9]: 19%
inhibition [10]: inactive
inhibition [11]: 100%
inhibition [12]: inactive
inhibition [13]: inactive
inhibition [14]: inactive
Activity [15]: 10%
inhibition [16]: inactive
IC50 [17]: 64 µM
inhibition [18]: inactive
inhibition [19]: inactive
IC50 [20]: 76 µM
inhibition [21]: inactive
inhibition [22]: inactive
inhibition [23]: inactive
inhibition [24]: inactive
inhibition [25]: inactive
inhibition [26]: inactive
inhibition [27]: inactive
inhibition [28]: inactive
inhibition [29]: inactive

CC(C(=O)NN)c1cccc(Oc2ccccc2)c1 (stereo unspecified)
IC50 [1]: > 100 µM
inhibition [2]: inactive
inhibition [3]: inactive
IC50 [4]: > 100 µM
IC50 [5]: 154 µM
IC50 [6]: 212 µM
inhibition [7]: inactive
inhibition [8]: 3%
Activity [9]: 1%
inhibition [10]: inactive
inhibition [11]: 10%
inhibition [12]: inactive
inhibition [13]: inactive
inhibition [14]: inactive
Activity [15]: inactive
inhibition [16]: inactive
IC50 [17]: > 100 µM
inhibition [18]: inactive
inhibition [19]: inactive
IC50 [20]: 120 µM
inhibition [21]: inactive
inhibition [22]: inactive
inhibition [23]: inactive
inhibition [24]: inactive
inhibition [25]: inactive
inhibition [26]: inactive
inhibition [27]: inactive
inhibition [28]: inactive
inhibition [29]: inactive
